Test results from ChEMBL document CHEMBL3098017, “Discovery and in Vivo Evaluation of Potent Dual CYP11B2 (Aldosterone Synthase) and CYP11B1 Inhibitors” (ACS Med Chem Lett, 2013).

What was measured:
[1] = target: T1, Cytochrome P450 11B2, mitochondrial (Homo sapiens, UniProt P19099); assay: Inhibition of CYP11B2 in human NCI-H295R cells assessed as inhibition of angiotensin-2-induced aldosterone production after 24 hrs by RIA; format: cell-based
T1 sequence (P19099 whole entry): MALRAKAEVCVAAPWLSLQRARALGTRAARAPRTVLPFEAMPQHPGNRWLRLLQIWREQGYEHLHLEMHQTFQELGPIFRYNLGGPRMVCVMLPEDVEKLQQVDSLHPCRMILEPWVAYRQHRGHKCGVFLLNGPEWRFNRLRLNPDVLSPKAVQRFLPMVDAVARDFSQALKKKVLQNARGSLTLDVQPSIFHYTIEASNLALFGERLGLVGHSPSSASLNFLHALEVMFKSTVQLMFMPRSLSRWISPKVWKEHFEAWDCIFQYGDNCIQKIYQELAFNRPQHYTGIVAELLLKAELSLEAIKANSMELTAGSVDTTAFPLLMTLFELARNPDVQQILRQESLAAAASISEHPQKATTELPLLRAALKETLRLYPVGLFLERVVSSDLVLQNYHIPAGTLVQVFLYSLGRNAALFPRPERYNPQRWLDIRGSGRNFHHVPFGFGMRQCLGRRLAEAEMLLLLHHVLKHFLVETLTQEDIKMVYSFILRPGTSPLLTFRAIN

Rattus norvegicus [2] = assay: Reduction of angiotensin 2-stimulated plasma aldosterone time-weighted average (0 to 8 hrs) in Sprague-Dawley rat at 1 mg/kg, po; format: functional; design: scale not given: the % may be the effect or the level left
Method in brief: (§1)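 Angiotensin-II infusion in Sprague–Dawley rats (n = 3) raised baseline plasma aldosterone; oral dosing in corn starch/water or HCl (1.5 equiv of 1 N)/cornstarch/water; plasma sampled at set times; time-weighted average drug level 0–8 h; time-weighted average % fall in plasma aldosterone from baseline.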

Rattus norvegicus [3] = assay: Time-weighted average (0 to 8 hrs) in Sprague-Dawley rat at 1 mg/kg, po; format: ADME, organism-based; design: dose 1 mg/kg, route oral; conditions: in vivo; method in brief: as §1
[4] = Oral bioavailability in Sprague-Dawley rat at 1 mg/kg; format: ADME, organism-based; conditions: in vivo
Method in brief: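 Sprague–Dawley rats (n = 3), oral dose in corn starch/water or HCl (1.5 equiv of 1 N)/cornstarch/water; %F calculated against a 0.3 mg/kg intra-arterial dose.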

CYP19 (aromatase) = target: T2, CYP19 (aromatase) (Homo sapiens, UniProt P11511); assay: Inhibition of human CYP19 at 1 uM preincubated for 10 mins followed by protein addition measured after 90 mins by fluorimetric analysis relative to control
T2 sequence (P11511 whole entry): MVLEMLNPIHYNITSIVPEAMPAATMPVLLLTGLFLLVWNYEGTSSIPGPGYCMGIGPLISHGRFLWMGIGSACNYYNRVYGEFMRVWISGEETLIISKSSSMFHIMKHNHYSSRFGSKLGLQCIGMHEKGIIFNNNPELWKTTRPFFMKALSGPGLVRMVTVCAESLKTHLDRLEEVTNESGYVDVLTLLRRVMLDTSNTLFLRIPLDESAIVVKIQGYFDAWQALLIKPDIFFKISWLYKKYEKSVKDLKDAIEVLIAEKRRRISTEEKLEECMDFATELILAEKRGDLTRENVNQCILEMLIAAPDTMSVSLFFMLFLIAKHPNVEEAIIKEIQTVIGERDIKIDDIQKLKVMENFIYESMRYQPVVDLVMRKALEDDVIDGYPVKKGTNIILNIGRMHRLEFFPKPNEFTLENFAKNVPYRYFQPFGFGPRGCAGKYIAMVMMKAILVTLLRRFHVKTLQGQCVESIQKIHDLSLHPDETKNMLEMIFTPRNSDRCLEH

[5] = target: T3, Cytochrome P450 11B1, mitochondrial (Homo sapiens, UniProt P15538); assay: Inhibition of human recombinant CYP11B1 using 11-deoxycortisol as substrate by cell-based assay
T3 sequence (P15538 whole entry): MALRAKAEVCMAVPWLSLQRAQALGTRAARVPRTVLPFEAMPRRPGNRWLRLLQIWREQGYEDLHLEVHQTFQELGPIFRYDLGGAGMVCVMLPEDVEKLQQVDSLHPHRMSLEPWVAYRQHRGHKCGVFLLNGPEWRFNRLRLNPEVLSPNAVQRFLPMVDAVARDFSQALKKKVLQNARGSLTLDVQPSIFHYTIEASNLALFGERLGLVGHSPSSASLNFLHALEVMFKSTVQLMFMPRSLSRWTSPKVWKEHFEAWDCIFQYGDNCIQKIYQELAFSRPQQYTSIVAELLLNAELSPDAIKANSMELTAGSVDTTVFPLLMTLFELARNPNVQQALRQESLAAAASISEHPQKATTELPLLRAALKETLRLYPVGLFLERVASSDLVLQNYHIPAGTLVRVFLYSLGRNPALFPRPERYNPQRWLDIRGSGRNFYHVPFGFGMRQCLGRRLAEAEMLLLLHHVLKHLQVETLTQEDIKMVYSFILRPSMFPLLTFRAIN

[6] = target: T1, Cytochrome P450 11B2, mitochondrial; assay: Inhibition of human recombinant CYP11B2 using 11-deoxycorticosterone as substrate by cell-based assay
[7] = target: T4, Cytochrome P450 11B2, mitochondrial (Rattus norvegicus, UniProt P30099); assay: Inhibition of rat recombinant CYP11B2 using 11-deoxycorticosterone as substrate by cell-based assay
T4 sequence (P30099 whole entry): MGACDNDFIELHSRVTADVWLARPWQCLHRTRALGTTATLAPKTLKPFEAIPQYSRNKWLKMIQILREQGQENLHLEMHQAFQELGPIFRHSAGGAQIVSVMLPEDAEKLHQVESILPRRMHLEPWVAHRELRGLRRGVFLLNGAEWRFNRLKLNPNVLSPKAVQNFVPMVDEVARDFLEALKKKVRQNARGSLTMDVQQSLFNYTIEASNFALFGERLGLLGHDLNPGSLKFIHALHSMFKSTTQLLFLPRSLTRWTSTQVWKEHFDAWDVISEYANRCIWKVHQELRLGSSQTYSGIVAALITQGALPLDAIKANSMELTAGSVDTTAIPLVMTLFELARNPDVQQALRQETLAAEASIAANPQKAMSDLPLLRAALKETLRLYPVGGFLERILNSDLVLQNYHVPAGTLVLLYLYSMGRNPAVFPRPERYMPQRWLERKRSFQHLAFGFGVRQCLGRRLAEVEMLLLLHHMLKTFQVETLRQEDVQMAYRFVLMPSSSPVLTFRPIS

Cytochrome P450 2D6 = Cytochrome P450 2D6 (Homo sapiens, UniProt P10635)
Cytochrome P450 2D6, sequence (P10635 whole entry): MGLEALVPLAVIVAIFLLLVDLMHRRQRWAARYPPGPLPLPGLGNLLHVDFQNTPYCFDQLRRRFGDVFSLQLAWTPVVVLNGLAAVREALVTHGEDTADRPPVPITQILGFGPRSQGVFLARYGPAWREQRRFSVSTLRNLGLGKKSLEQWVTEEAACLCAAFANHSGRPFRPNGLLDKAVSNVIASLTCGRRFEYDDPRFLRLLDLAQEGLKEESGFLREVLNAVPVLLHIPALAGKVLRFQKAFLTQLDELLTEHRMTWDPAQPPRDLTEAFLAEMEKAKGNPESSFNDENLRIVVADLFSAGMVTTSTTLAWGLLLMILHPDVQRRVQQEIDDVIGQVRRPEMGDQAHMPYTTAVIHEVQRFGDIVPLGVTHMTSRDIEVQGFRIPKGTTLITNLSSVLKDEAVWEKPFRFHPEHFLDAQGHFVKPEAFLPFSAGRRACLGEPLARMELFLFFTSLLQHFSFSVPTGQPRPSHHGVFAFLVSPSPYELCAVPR

Cytochrome P450 2C9 = Cytochrome P450 2C9 (Homo sapiens, UniProt P11712)
Cytochrome P450 2C9, sequence (P11712 whole entry): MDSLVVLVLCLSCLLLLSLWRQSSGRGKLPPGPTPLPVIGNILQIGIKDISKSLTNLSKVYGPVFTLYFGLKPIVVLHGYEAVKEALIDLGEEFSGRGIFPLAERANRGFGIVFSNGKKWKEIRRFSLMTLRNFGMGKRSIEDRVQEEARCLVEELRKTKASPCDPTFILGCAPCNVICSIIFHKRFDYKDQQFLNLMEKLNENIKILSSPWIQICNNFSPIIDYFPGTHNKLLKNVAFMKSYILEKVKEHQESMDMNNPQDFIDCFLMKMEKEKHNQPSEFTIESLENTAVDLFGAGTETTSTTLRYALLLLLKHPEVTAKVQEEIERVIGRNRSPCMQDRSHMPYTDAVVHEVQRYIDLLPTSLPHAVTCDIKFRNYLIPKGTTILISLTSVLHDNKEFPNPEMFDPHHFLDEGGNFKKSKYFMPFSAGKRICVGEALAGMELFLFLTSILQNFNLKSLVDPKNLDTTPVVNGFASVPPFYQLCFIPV

[8] = target: T5, Cytochrome P450 11B1, mitochondrial (Rattus norvegicus, UniProt P15393); assay: Inhibition of rat recombinant CYP11B1 using 11-deoxycortisol as substrate by cell-based assay
T5 sequence (P15393 whole entry): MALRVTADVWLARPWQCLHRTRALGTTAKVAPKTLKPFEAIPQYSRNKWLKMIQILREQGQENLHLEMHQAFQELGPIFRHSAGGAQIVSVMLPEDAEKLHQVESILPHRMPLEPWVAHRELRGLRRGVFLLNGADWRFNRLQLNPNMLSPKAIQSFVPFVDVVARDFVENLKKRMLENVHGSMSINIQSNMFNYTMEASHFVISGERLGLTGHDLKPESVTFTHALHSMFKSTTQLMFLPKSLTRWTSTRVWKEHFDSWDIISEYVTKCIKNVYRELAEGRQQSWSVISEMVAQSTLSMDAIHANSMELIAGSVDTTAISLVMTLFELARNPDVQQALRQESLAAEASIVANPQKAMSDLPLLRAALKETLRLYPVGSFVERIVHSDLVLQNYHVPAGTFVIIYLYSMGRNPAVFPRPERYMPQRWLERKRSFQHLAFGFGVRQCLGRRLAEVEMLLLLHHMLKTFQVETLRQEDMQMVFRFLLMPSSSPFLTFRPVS

Aromatase = target: T6, Aromatase (Homo sapiens, UniProt P11511)
T6 sequence (P11511 whole entry): T2 sequence (P11511 whole entry)

SMILES	IC50 [1] [nM]	Cave (Rattus norvegicus [3]) [nM]	bioavailability [4] [%]	inhibition at 1.5 h, 1 µM (CYP19 (aromatase)) [%]	Activity (Rattus norvegicus [2]) [%]	other results
Fc1ccc(-c2ccccc2[C@H]2CCc3cncn32)cc1	140					
N#Cc1ccc([C@H]2CCCc3cncn32)c(-c2ccccc2)c1	56					
Cc1cc(C#N)ccc1C1CCCc2cncn21 (racemic)	464			100		
c1ccc(-c2ccccc2[C@H]2CCc3cncn32)cc1	441					
N#Cc1ccc(C2CCCc3cncn32)c(Cl)c1 (racemic)	792			99		
N#Cc1ccc([C@H]2CCc3cncn32)c(F)c1 [OSILODROSTAT]		377	42		65	IC50 [7]: 111 nM; IC50 (Cytochrome P450 2D6): > 10000 nM; IC50 (Cytochrome P450 2C9): > 10000 nM
COc1cc(C#N)ccc1C1CCCc2cncn21 (racemic)	390			100		
N#Cc1ccc([C@H]2CCCc3cncn32)c(F)c1	87			20		
COC(=O)[C@]1(c2ccc(C#N)cc2F)CCc2cncn21	351					
COc1cc(C#N)ccc1[C@H]1CCCCc2cncn21	520					

More lines, main results first:

IC50 [1] [nM]	Cave (Rattus norvegicus [3]) [nM]	bioavailability [4] [%]	inhibition at 1.5 h, 1 µM (CYP19 (aromatase)) [%]	SMILES	Activity (Rattus norvegicus [2]) [%]	other results
37				c1ccc(-c2ccccc2[C@H]2CCCc3cncn32)cc1		
5	15	8	45	COc1cc(C#N)ccc1[C@@]1(C(=O)N(C)Cc2ccc(F)cc2)CCc2cncn21	35	
2	4	< 1		c1ccc(-c2ccccc2[C@H]2CCCCc3cncn32)cc1	27	
3				COC(=O)[C@]1(c2ccc(C#N)cc2OC)CCc2cncn21		
16			100	N#Cc1ccc([C@H]2CCCCc3cncn32)c(Cl)c1		
1.5			95	N#Cc1ccc([C@@]2(C(=O)OCc3ccc(F)cc3)CCc3cncn32)c(Cl)c1		IC50 [5]: < 0.1 nM; IC50 [6]: 3.8 nM
10			47	N#Cc1ccc([C@H]2CCc3cncn32)c(Br)c1		
8			87	Cc1cc(C#N)ccc1[C@H]1CCc2cncn21		IC50 [8]: 386 nM; IC50 [7]: 24 nM; IC50 [5]: 1.5 nM; IC50 [6]: 0.9 nM
17	6	1		COC(=O)[C@]1(c2ccc(C#N)cc2Cl)CCc2cncn21	81	IC50 (Aromatase): 50 nM
13	152	59		N#Cc1ccc([C@H]2CCc3cncn32)c(Cl)c1	51	
42				N#Cc1ccc([C@H]2CCCCc3cncn32)c(F)c1	69	IC50 [5]: 7.2 nM; IC50 [6]: 3.2 nM; IC50 (Aromatase): 1100 nM
2	152	8		Fc1ccc(-c2ccccc2[C@H]2CCCCc3cncn32)cc1	73	
1	6	1		N#Cc1ccc([C@H]2CCCCc3cncn32)c(-c2ccc(F)cc2)c1	66	IC50 [8]: 0.3 nM; IC50 [7]: 1 nM; IC50 [5]: 0.3 nM; IC50 [6]: 0.4 nM
5	33	18	80	COc1cc(C#N)ccc1[C@H]1CCc2cncn21	50	
